A selection: hits, their analogues and other compounds. The true share with any hit is near 4.5%.
TAAR1 antag: human TAAR1 antagonists, primary screen, Fluo-8 calcium fluorescence, CHO RD-HGA16 cells. Trace amine-associated receptor 1 (Homo sapiens), Q96RJ0. inhibition, % at 3 µM. antagonist. 360,000 compounds, 1.5% hits;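 active = inhibition above a per-plate cutoff, the mean inhibition of test compounds on that plate plus 3 SD, cut at about 49% in these data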;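 also: 0% = DMSO plus EC80 beta-PEA response and 100% = DMSO alone without agonist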
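System: CHO RD-HGA16 cells bearing hTAAR1. Reagent: EC80 β-phenethylamine stimulus. Schedule: seeding 17-24 h prior, 75-min 37 °C, 30-min RT dye loading. Signal: Fluo-8 intracellular calcium dye fluorescence, real-time kinetic reads. Read-out: % inhibition from peak post-agonist over basal fluorescence ratio. Benchmarks: vehicle wells and EC80 agonist wells. Replicates: n of 1.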
CHO parental Ca: ATP-evoked calcium signal inhibitors, parental CHO, primary screen, counter-screen for OX1R antagonist project, cell-based, fluorescence, Fluo-8 calcium dye; 330,000 compounds, 0.63% hits; AID 463079, 2010; parental CHO-K1, ATP-induced calcium, Fluo-8 fluorescence; inhibition, % at 5.6 µM;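 active = inhibition above that plate's mean sample inhibition plus 3 SD, cut at about 26% in these data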;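 also: 0% = ATP-challenged DMSO wells and 100% = DMSO wells without ATP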
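Test system: untransfected parental CHO cell line; also added: ATP stimulus; dosing: 5.6 µM, single dose; signal: calcium-sensitive Fluo-8 fluorescence; measure: percent inhibition of ATP-evoked calcium rise, normalized to controls; benchmarks: low control ATP plus DMSO, high control DMSO only; replication: one well per compound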
OX1R antag-1: antagonists of human orexin 1 receptor (OX1R) | Orexin/Hypocretin receptor type 1 (Homo sapiens), O43613 | OX1R-expressing cells, FRET antagonist read-out | inhibition, % at 6.6 µM | 330,000 compounds, 1.8% hits | AID 485270, 2010; in the data active = inhibition mostly above about 38%, no sharp cut-off; inactive = mostly below about 40%;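 also: 0% = agonist challenge alone and 100% = reference antagonist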
GPR7 antag: GPR7 receptor antagonists, primary screen, cell-based, fluorescence, single concentration | AID 1861, 2009 | 290,000 compounds, 1.1% hits | GPR7-expressing cells, fluorescence antagonist assay | Neuropeptides B/W receptor type 1 (Homo sapiens), P48145 | inhibition, % at 4.4 µM; in the data active = inhibition above about 16%, passing the limit was not always enough;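 also: cells stimulated with the agonist NPW; 0% = agonist with vehicle and 100% = vehicle without agonist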
Target sequence (P48145 whole entry, looked up): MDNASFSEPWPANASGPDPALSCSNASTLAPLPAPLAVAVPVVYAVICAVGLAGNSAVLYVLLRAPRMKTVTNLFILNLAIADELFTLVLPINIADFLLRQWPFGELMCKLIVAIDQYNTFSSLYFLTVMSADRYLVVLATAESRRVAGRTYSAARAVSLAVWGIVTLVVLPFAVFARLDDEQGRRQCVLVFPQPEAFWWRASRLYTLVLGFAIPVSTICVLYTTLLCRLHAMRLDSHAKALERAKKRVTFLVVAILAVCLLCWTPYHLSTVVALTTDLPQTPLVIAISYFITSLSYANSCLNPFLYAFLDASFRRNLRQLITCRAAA
TAAR1 ag: human TAAR1 agonists, primary screen, Fluo-8 calcium fluorescence, CHO RD-HGA16 cells | activation, % at 3 µM | AID 624467, 2012 | vehicle wells 0%, saturating PEA agonist 100% | 360,000 compounds, 0.99% hits;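 active = activation above the mean activation of all test compounds in the run plus 3 SD, cut at about 38% in these data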
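Repeats: no replicates (n 1) | Material: CHO-derived RD-HGA16 cells with stable Gα16 and human TAAR1 | Technique: Kinetic Fluo-8 calcium fluorescence | Schedule: 17-24 h seeding, 75 min 37 °C dye, 30 min RT | Evaluation: % activation from peak over basal fluorescence ratio, DMSO-to-PEA scaled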
OX1R antag-2: OX1R (HCRTR1) antagonists, primary screen, fluorescence, CHO/OX1R cells, Fluo-8 calcium, orexin A | Orexin/Hypocretin receptor type 1 (Homo sapiens), O43613 | Fluo-8 calcium fluorescence | inhibition, % at 5 µM | 330,000 compounds, 0.43% hits | AID 434989, 2010;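 active = inhibition above its plate's threshold, mean inhibition of all tested compounds on the plate plus 3 SD, cut at about 37% in these data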;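 also: 0% = orexin A challenge wells and 100% = SB-334867-A antagonist wells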
OX1R HTRF conf: OX1R (HCRTR1) antagonists, confirmation, cell-based, HTRF | shares compounds with OX1R antag-1 | OX1R-expressing cells, HTRF antagonist assay | inhibition, % at 6.6 µM | 1,800 compounds, 49% hits; in the data active = inhibition above about 55%;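 also: CHO cells expressing OX1R stimulated with orexin A at about EC80; 0% = agonist challenge alone and 100% = reference antagonist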
CHO-K1 HTRF: signal inhibition in parental CHO-K1 cells, counter-screen for OX1R antagonist project, cell-based, HTRF | HTRF counterscreen | 1,800 compounds, 48% hits | inhibition, % at 6.6 µM | shares compounds with OX1R antag-1; in the data active = inhibition above about 17%;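 also: 0% = agonist challenge with vehicle and 100% = vehicle alone without agonist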
nonsel antag count: nonselective antagonists in TAAR1 counter-screen cells, counter-screen for hTAAR1 antagonist project, cell-based, fluorescence, calcium. shares compounds with TAAR1 antag. counterscreen cell line, antagonist mode. inhibition, % at 3 µM. 2,400 compounds, 77% hits. AID 651780, 2012; in the data active = inhibition above about 22%;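 also: CHO-Ga16 host cells stimulated with ATP at an EC80 level; 0% = agonist EC80 plus vehicle and 100% = vehicle without agonist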
TAAR1 ant conf: human TAAR1 antagonists, retest of hits, confirmation, cell-based, fluorescence; shares compounds with TAAR1 antag; TAAR1-expressing cells, fluorescence antagonist read-out; inhibition, % at 3 µM; 2,400 compounds, 40% hits; in the data active = inhibition above about 49%;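 also: CHO-Ga16 host cells challenged with agonist PEA near its EC80; 0% = agonist at EC80 plus vehicle and 100% = vehicle with no agonist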
Ga16 ag counter: calcium activation in Ga16-expressing cells, counter-screen for TAAR1 antagonist project, cell-based, fluorescence; shares compounds with TAAR1 antag; agonist counterscreen; activation, % at 3 µM; 2,400 compounds, 18% hits; AID 651953, 2012; in the data active = activation above about 12%;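 also: 0% = vehicle wells and 100% = saturating stimulus response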
TAAR1 ag count: TAAR1 activation by candidate antagonists – cell-based, fluorescence, counter-screen for TAAR1 antagonist project | hTAAR1 cell line, agonist mode | activation, % at 3 µM | 2,400 compounds, 2% hits | shares compounds with TAAR1 antag | AID 651955, 2012; in the data active = activation above about 37%;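 also: CHO cells stably expressing TAAR1 with calcium dye readout; 0% = DMSO vehicle and 100% = full agonist response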
Numbers without * were called inactive; x = no result given.

SMILES | TAAR1 antag | CHO parental Ca | OX1R antag-1 | GPR7 antag | TAAR1 ag | OX1R antag-2 | OX1R HTRF conf | CHO-K1 HTRF | others
O=C(Nc1cccc(-c2nc3ccccc3[nH]2)c1)c1ccccn1 | 51* | -17 | 88* | -12 | 9 | -14 | 86* | 9 | nonsel antag count=19;TAAR1 ant conf=27;Ga16 ag counter=5;TAAR1 ag count=4
Cc1ccc(C(=O)Nc2nc(-c3ccccn3)cs2)s1 | 1 | -12 | 6 | x | 5 | 7 | x | x
CCCCNC1=CC(=O)C(=O)c2ccccc21 | -4 | 2 | 161* | -4 | 7 | -5 | 88* | 101*
CC(C)c1ccc(NC(=O)C(c2ccc3c(c2)OCO3)N2CCC3(CC2)OCCO3)cc1 (stereo not drawn) | -7 | -22 | 30 | 0 | 3 | -5 | x | x
CCC(=O)N1Cc2cc(C(=O)N(C)C)nc(-c3cccc(-c4cncnc4)c3)c2[C@@H]1CCO | -7 | x | x | x | 1 | x | x | x
CCOC(=O)C1CCCN(C2=C(NS(=O)(=O)c3ccc(Br)cc3)C(=O)c3ccccc3C2=O)C1 (stereo not drawn) | 62* | -20 | 89* | -15 | 21 | -12 | 73* | 77* | nonsel antag count=26*;TAAR1 ant conf=38;Ga16 ag counter=0;TAAR1 ag count=12
Cc1ccc(OC(=O)N(C)C[C@H]2OCc3cn(nn3)CCCC(=O)N([C@@H](C)CO)C[C@@H]2C)cc1 | 2 | x | x | x | 1 | x | x | x
CCNC(=O)c1ccc2c(c1)S(=O)(=O)c1ccccc1C2=O | 9 | -21 | 189* | -14 | 1 | -16 | 49 | 67*
O=c1[nH]c(/C=C/c2cccnc2)c([N+](=O)[O-])c(=O)[nH]1 | -8 | -8 | 36 | -4 | 7 | -21 | x | x
O=C(CSc1cccc[n+]1[O-])Nc1c(Br)cc([N+](=O)[O-])cc1Br | -18 | -15 | 118* | -2 | 5 | -3 | 40 | 54*
O=C(N=Nc1c(O)[nH]c2ccccc12)c1cccc(S(=O)(=O)Nc2ccccc2Cl)c1 | 56* | -21 | 84* | -10 | 10 | 5 | 92* | 3 | nonsel antag count=24*;TAAR1 ant conf=42;Ga16 ag counter=5;TAAR1 ag count=0
CC(C)(C)Cc1c(-c2ccc(F)cc2)nc2ccc(Br)cn12 | -7 | x | x | x | -1 | x | x | x
O=C1CCc2cc(S(=O)(=O)NCCc3ccccc3)cc3c2N1CC3 | -4 | -17 | 21 | x | 35 | -24 | x | x
CCN(c1ccccc1)S(=O)(=O)c1cc(C(=O)NCc2ccco2)ccc1C | -1 | -6 | 0 | x | 6 | 0 | x | x

Assay outcomes as filed in PubChem BioAssay.
